Measured values: ChEMBL document CHEMBL2057168, “(1aR,5aR)1a,3,5,5a-Tetrahydro-1H-2,3-diaza-cyclopropa[a]pentalene-4-carboxylic acid (MK-1903): a potent GPR109a agonist that lowers free fatty acids in humans” (J Med Chem, 2012)

How the values were obtained:
[1] = system: Rhesus monkey; assay: Dose normalized AUC in po dosed rhesus monkey; type: ADME, organism-based, Macaca mulatta; details: in vivo
[2] = system: Canis familiaris; assay: Dose normalized AUC in po dosed dog; type: ADME, organism-based, Canis lupus familiaris; details: in vivo
[3] = target: Cytochrome P450 3A4 (Homo sapiens, UniProt P08684); assay: Activity at CYP3A4; type: ADME
[4] = Cmin in human at titreated dose from day 1 to 4 followed by 200 mg, po QD administered up to day 11 measured on day 11 at 12 hrs; type: ADME, organism-based; details: in vivo, read-out: Cmin
Outline: (§1)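 Healthy male volunteers took part in a double-blind, randomized, placebo-controlled dose-escalation study, with cohorts of 8 (6 on drug, 2 on placebo). Each subject got an oral dose on day 1, then a 2-day washout, then dosing on days 4–11. The 200 mg qd group was titrated over days 1–4. Venous plasma was sampled predose and 0.5–12 h postdose on days 1, 4 and 11, and predose on days 5–10 for troughs.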

[5] = Cmin in human at 175 mg, po QID administered on day 1 followed by 2-days wash out period after which dosing continued up to day 11 measured on day 1 at 6 hrs; type: ADME, organism-based; details: in vivo, read-out: Cmin; outline: as §1
[6] = Cmin in human at 100 mg, po BID administered on day 1 followed by 2-day wash out period after which dosing continued up to day 11 measured on day 11 at 12 hrs; type: ADME, organism-based; details: in vivo, read-out: Cmin
Outline: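 Healthy male volunteers, double-blind placebo-controlled randomized dose escalation; cohorts of eight (six active, two placebo). Oral dose on day 1, two-day washout, then dosing days 4–11. Venous blood predose and 0.5, 1, 1.5, 2, 4, 6, 8, 10, 12 h postdose on days 1, 4 and 11 for plasma drug; dosing interval (τ) 12 h for BID, 8 h for TID; Ctrough taken at end of interval.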

[7] = Cmax in human at 150 mg, po BID administered on day 1 followed by 2-day wash out period after which dosing continued up to day 11 measured on day 11; type: ADME, organism-based; set-up: dose 150 mg, route oral; details: in vivo; outline: as §1
[8] = system: Homo sapiens; assay: Antidyslipedic activity in human assessed as decrease in free fatty acid level at 50 to 200 mg, po administered as a single dose measured after 1 to 2 hrs relative to placebo control; type: functional; set-up: scale not given: the % may be the effect or the level left
[9] = AUC (0 to 12 hrs) in human at 150 mg, po BID administered on day 1 followed by 2-day wash out period after which dosing continued up to day 11 measured on day 4; type: ADME, organism-based; set-up: dose 150 mg, time < 12 hr, route oral; details: plasma
Outline: (§2)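 Double-blind, placebo-controlled, randomized dose-escalation study in healthy male volunteers, six cohorts of eight (six active, two placebo). Oral dose on day 1, two-day washout, then dosing days 4–11; the 200 mg qd cohort was titrated over days 1–4. Venous blood taken predose and at 0.5–12 h on days 1, 4 and 11; plasma drug measured. τ 12 h (bid), 24 h (qd), 8 h (tid), 6 h (qid).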

[10] = system: Homo sapiens; assay: Antidyslipidemic activity in dyslipidemia patient assessed as change in triglyceride level at 150 mg administered TID during four week study relative to control; type: functional
[11] = AUC (0 to 8 hrs) in human at 150 mg, po TID administered on day 1 followed by 2-days wash out period after which dosing continued up to day 11 measured on day 4; type: ADME, organism-based; set-up: time < 8 hr, dose 150 mg, route oral; details: plasma; outline: as §2
[12] = Tmax in human at 50 mg, po BID administered on day 1 followed by 2-day wash out period after which dosing continued up to day 11 measured on day 4; type: ADME, organism-based; details: in vivo
Outline: (§3)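 Double-blind, placebo-controlled, randomized multiple oral dose study in healthy male volunteers (cohorts of eight; six active, two placebo). Dose given on day 1, then a two-day washout, then dosing days 4–11; for the QD arm, subjects were titrated over days 1–4. Venous plasma sampled predose and 0.5, 1, 1.5, 2, 4, 6, 8, 10, 12 h postdose on days 1, 4 and 11. Tmax reported as median (min–max).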

[13] = Oral bioavailability in Sprague-Dawley rat at 10 mg/kg; type: ADME, organism-based; details: in vivo
Outline: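 Male Sprague-Dawley rats were dosed at 10 mg/kg po or 2 mg/kg iv in 80% PEG400/20% phosphate-buffered saline, fasted overnight before the oral dose. Jugular blood was sampled serially from 0.25 to 21 h over 24 h, and heparinized plasma was prepared. Drug was assayed by HPLC/MS/MS (quantitation range 1–2000 ng/mL).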

[14] = Tmax in human at 175 mg, po QID administered on day 1 followed by 2-days wash out period after which dosing continued up to day 11 measured on day 1; type: ADME, organism-based; details: in vivo; outline: as §3
[15] = AUC (0 to 12 hrs) in human at 100 mg, po BID administered on day 1 followed by 2-day wash out period after which dosing continued up to day 11 measured on day 4; type: ADME, organism-based; set-up: time < 12 hr, dose 100 mg, route oral; details: plasma; outline: as §2
[16] = Tmax in human at titreated po dose administered from day 1 to 4 followed by 200 mg, po QD administered up to day 11 measured on day 4; type: ADME, organism-based; details: in vivo; outline: as §3
[17] = Blood clearance in mouse; type: ADME, organism-based; details: whole blood
Outline: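 Pharmacokinetics across species; for mice, clearance determined in blood rather than plasma following dosing.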

[18] = Apparent half life in human at 175 mg, po QID administered on day 1 followed by 2-days wash out period after which dosing continued up to day 11 measured on day 11; type: ADME, organism-based; details: in vivo, read-out: t1/2(app) (converted); outline: as §2
[19] = Cmin in human at 100 mg, po BID administered on day 1 followed by 2-day wash out period after which dosing continued up to day 11 measured on day 1 at 12 hrs; type: ADME, organism-based; details: in vivo, read-out: Cmin; outline: as §1
[20] = Cmax in human at 50 mg, po BID administered on day 1 followed by 2-day wash out period after which dosing continued up to day 11 measured on day 1; type: ADME, organism-based; set-up: dose 50 mg, route oral; details: in vivo; outline: as §1
[21] = Cmax in human at 50 mg, po BID administered on day 1 followed by 2-day wash out period after which dosing continued up to day 11 measured on day 11; type: ADME, organism-based; set-up: dose 50 mg, route oral; details: in vivo; outline: as §1
[22] = Tmax in human at 175 mg, po QID administered on day 1 followed by 2-days wash out period after which dosing continued up to day 11 measured on day 11; type: ADME, organism-based; details: in vivo; outline: as §3
[23] = Oral bioavailability in mouse; type: ADME, organism-based; details: in vivo
[24] = system: Homo sapiens; assay: Cmin in human at 50 mg, po BID administered on day 1 followed by 2-day wash out period after which dosing continued up to day 11 measured on day 1 at 12 hrs; type: ADME, organism-based; details: in vivo, BLD = below limit of detection; outline: as §1
[25] = Cmin in human at 100 mg, po BID administered on day 1 followed by 2-day wash out period after which dosing continued up to day 11 measured on day 4 at 12 hrs; type: ADME, organism-based; details: in vivo, read-out: Cmin; outline: as §1
[26] = system: Canis familiaris; assay: Dose normalized Cmax in po dosed dog; type: ADME, organism-based, Canis lupus familiaris; details: in vivo
[27] = AUC (0 to 12 hrs) in human at 50 mg, po BID administered on day 1 followed by 2-day wash out period after which dosing continued up to day 11 measured on day 11; type: ADME, organism-based; set-up: dose 50 mg, time < 12 hr, route oral; details: plasma; outline: as §2
[28] = system: Rattus norvegicus; assay: Antidyslipedic activity in fasted Sprague-Dawley rat assessed as decrease in free fatty acid level at 0.01 to 100 mg/kg, po by NEFA C-free fatty acid assay; type: functional; set-up: scale not given: the % may be the effect or the level left; details: dose mg/kg 0.01-100
Outline: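 Male Sprague-Dawley rats fasted, compound by oral gavage, serial plasma sampling after dosing for free fatty acids over a time course; vehicle-dosed control group.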

[29] = Tmax in human at 150 mg, po BID administered on day 1 followed by 2-day wash out period after which dosing continued up to day 11 measured on day 1; type: ADME, organism-based; details: in vivo; outline: as §3

Cytochrome P450 3A4, sequence (P08684 whole entry): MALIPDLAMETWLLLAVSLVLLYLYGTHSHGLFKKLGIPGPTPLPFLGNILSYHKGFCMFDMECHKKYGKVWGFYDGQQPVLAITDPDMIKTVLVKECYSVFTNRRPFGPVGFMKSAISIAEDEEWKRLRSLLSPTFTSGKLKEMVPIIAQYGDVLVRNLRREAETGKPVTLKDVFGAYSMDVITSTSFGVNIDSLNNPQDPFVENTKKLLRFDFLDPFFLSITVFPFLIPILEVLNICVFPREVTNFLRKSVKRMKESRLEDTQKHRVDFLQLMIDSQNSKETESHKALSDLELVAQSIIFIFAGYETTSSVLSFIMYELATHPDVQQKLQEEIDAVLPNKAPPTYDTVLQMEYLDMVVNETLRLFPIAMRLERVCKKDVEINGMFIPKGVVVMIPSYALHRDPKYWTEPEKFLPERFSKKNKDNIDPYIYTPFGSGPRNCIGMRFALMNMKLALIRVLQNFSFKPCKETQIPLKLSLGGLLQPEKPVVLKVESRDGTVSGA

Compound: O=C(O)c1n[nH]c2c1C[C@H]1C[C@@H]21
- AUC/dose [1]: 8.5 µM·kg·h/mg
- AUC/dose [2]: 33.3 µM·kg·h/mg
- Activity [3]: Not Active
- concentration at 12 h [4]: 0.273 nM
- concentration at 6 h [5]: 4.01 nM
- concentration at 12 h [6]: 0.104 nM
- Cmax [7]: 27.7 nM
- Activity [8]: 90%
- AUC at 12 h [9]: 0.0803 µM·h
- Activity [10]: -10.3%
- AUC at 8 h [11]: 0.0885 µM·h
- Tmax [12]: 1.25 h
- bioavailability [13]: 83%
- Tmax [14]: 1.25 h
- AUC at 12 h [15]: 0.0657 µM·h
- Tmax [16]: 1.5 h
- clearance [17]: 10 mL/min/kg
- half-life [18]: 6 h
- concentration at 12 h [19]: 0.124 nM
- Cmax [20]: 12.3 nM
- Cmax [21]: 16.2 nM
- Tmax [22]: 0.75 h
- bioavailability [23]: 40%
- Cmin [24]: BLD
- concentration at 12 h [25]: 0.083 nM
- Cmax/dose [26]: 17.5 µM·kg/mg
- AUC at 12 h [27]: 0.0254 µM·h
- Activity [28]: 90%
- Tmax [29]: 1.25 h
